Only some compounds are listed: those with a hit (about 3.9% of all), similar ones and a draw of the others.
AHR activator – AHR activators, primary screen, cell-based, luminescence, luciferase reporter, human. Aryl hydrocarbon receptor (Homo sapiens), P35869. AHR-responsive luciferase reporter cells. activation, % at 5 µM. 320,000 tested, 2.5% active; in the data active means activation above about 47%
ABCB6 inh MLPCN – ABCB6 transporter inhibitors, primary screen, K562-ABCB6 cells, flow cytometry, MLPCN library; fluorescence ratio to DMSO, % at 10 µM; 360,000 tested, 0.19% active; AID 602162, 2011; ATP-binding cassette sub-family B member 6 (Homo sapiens), Q9NP58; K562-ABCB6 porphyrin accumulation, 1 h; stronger effect = lower value;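 active means fluorescence ratio to DMSO below 75%, the collection mean minus 3 SD; inconclusive means too few cells collected in the well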;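 further: signal is porphyrin accumulated inside mitochondria; lower ratio means ABCB6 inhibition with less porphyrin fluorescence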
Target sequence (Q9NP58 whole entry, looked up): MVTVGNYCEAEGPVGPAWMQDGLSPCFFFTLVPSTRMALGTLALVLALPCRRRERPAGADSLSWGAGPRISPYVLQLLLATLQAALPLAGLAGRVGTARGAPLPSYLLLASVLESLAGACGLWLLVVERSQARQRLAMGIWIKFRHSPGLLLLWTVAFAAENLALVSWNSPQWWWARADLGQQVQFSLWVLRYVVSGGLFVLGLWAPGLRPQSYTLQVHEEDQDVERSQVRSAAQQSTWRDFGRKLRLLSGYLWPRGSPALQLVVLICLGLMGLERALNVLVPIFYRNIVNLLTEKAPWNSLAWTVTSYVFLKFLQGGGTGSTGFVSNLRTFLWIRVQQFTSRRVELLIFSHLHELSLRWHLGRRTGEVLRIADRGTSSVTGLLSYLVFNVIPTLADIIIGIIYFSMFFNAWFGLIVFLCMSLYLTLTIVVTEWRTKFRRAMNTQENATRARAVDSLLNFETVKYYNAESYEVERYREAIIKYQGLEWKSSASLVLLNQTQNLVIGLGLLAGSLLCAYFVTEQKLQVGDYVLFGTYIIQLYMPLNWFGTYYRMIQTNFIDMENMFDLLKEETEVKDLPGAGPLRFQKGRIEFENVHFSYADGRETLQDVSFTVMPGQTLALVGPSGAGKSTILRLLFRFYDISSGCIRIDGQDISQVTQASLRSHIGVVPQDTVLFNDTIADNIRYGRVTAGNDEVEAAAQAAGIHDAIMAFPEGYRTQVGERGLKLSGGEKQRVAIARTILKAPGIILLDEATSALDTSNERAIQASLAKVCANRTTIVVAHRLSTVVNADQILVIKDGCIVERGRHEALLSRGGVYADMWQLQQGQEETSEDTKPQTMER
HIF activator – HIF pathway transcriptional activators, primary screen, cell-based, U2OS HRE-luciferase, luminescence. 300,000 tested, 0.32% active. U2OS HRE-luciferase reporter; normalized: DMSO 0%, desferrioxamine 100%. activation, % at 7.5 µM (by protocol);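 active means mean activation of at least 10% of the iron chelator positive control signal, with at least half of replicates also reaching 10%; inconclusive means mean and replicate majority disagree about reaching 10%; inactive means mean and most replicates under 10%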
SR-BI HDL uptake – inhibitors of SR-BI mediated HDL lipid uptake, primary screen, ldlA[mSR-BI] cells, fluorescence, single point; ldlA[mSR-BI] CHO cells, DiI-HDL uptake fluorescence, 3 h; inhibition, % at 12.5 µM; 320,000 tested, 0.96% active;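 active means mean replicate inhibition of at least 70% and a set share of replicates each scoring 70 or more; inconclusive means meets just one of the two criteria; inactive means fails both criteria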
SR-BI DiI-HDL act – activators of SR-BI mediated DiI-HDL uptake, primary screen, ldlA[mSR-BI] CHO cells, DiI fluorescence; 3 h; 100 = double the neutral-control signal; activation, % at 12.5 µM; 320,000 tested, 0.096% active; AID 504775, 2011;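 active means mean replicate activation of at least 60% and every replicate at or above 60%; inconclusive means mean or all-replicate condition met, but not both; inactive means mean below 60% and not all replicates reaching 60%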
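Material: SR-BI-overexpressing, LDLR-lacking CHO cells | Dosing: Single compound concentration, delivered by pin transfer | Probe or stimulus: Labelled HDL, 10 µg/mL | Signal: Bottom-read cell fluorescence after medium removal, ex 550/em 595 nm | Schedule: 3 h, 37 °C | Evaluation: HDL uptake via cellular fluorescence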
GAA850 FXN act – FXN promoter activators, primary screen, cell-based, luciferase luminescence, HEK293 lucGAA850; HEK293 lucGAA850 FXN promoter luciferase reporter, 24 h; percent of 10 µM SAHA response; activation, % at 6 µM; 360,000 tested, 0.56% active;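 active means activation above the average of all compounds screened plus 3 SD, cutoff fixed separately per campaign, cut at about 7.5% in these data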
AHR act confirm – AHR activators, confirmation, cell-based, luminescence, luciferase reporter, human. shares compounds with AHR activator. human cells, AHR-responsive luciferase reporter. activation, % at 9 µM. 2,300 tested, 87% active; in the data active means activation above about 49%;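 further: HepG2 hepatoma cells carrying a DRE-driven firefly luciferase reporter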
PXR act counter – human PXR activators, counter-screen for AHR activator project, cell-based, luciferase luminescence. shares compounds with AHR activator. cell-based PXR reporter. activation, % at 11.6 µM. 2,300 tested, 88% active; in the data active means activation above about 11%;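 further: human hepatoma DPX-2 cells expressing full-length human PXR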
Numbers stand for hits; . = inactive; ? = inconclusive; / = no result shown.

SMILES	AHR activator	ABCB6 inh MLPCN	HIF activator	SR-BI HDL uptake	SR-BI DiI-HDL act	GAA850 FXN act	AHR act confirm	PXR act counter
COc1ccc(C2CC(=O)N(CC(=O)NCC3CCCO3)c3ccccc3S2)cc1OC (centres undefined)	.	.	.	.	.	.	/	/
C/C(=N\N=c1/sc2ccccc2n1C)c1ccccn1	104	.	.	.	.	.	143	26
Cc1cccc(C)c1Nc1nnc(SCC(=O)c2ccc(Br)s2)s1	.	.	.	.	.	.	/	/
CCOC(=O)c1ccccc1NC(=O)CN1C(=O)CCS(=O)(=O)c2ccccc21	/	.	.	.	.	.	/	/
CC(=O)N1c2ccc(S(=O)(=O)N3CCCC3)cc2CC1C(=O)NCc1ccc(N(C)C)cc1 (centres undefined)	.	.	.	.	/	.	/	/
CCN(c1ccccc1)S(=O)(=O)c1ccc(Cl)c(C(=O)OCC(=O)c2[nH]c(C)c(C(C)=O)c2C)c1	.	.	.	.	.	.	/	/
Cc1ccc(S(=O)(=O)CC(O)COc2ccccc2C#N)cc1 (centres undefined)	.	.	.	.	.	.	/	/
CC(C)Sc1nnc(-c2c[nH]c3ccccc23)n1C	.	.	.	.	.	.	/	/
O=C(Cc1cccc2ccccc12)N/N=C/c1ccc(Sc2cccc3cccnc23)o1	.	/	.	/	/	/	/	/
O=C1CSC(c2ccc(F)cc2)N1c1nc2ccccc2s1 (centres undefined)	149	.	.	.	.	.	98	63
CC(C)(C)NC(=S)N/N=C/c1c(Cl)cccc1Cl	103	.	.	.	.	.	.	131
COc1ccccc1NC(=O)c1ccc2[nH]c(C)c(C)c2c1	113	.	.	81	.	.	133	69
CC(=O)Nc1ccc2nc(SCC(=O)O)sc2c1	.	.	.	.	.	.	/	/
CC(=O)n1cc([C@H]2C=C(C(=O)NCc3ccccc3)O[C@@H](OCCCCO)C2)c2ccccc21	87	.	.	.	.	.	106	61
COc1ccc(CN2CCCC(CO)(Cc3ccc(F)cc3)C2)cc1C (centres undefined)	.	.	.	.	.	.	/	/
O=[N+]([O-])c1cnc(Nc2ccc(Cl)cn2)c([N+](=O)[O-])c1	139	.	.	.	.	.	80	/
Cn1c2c(c(=O)n(C)c1=O)C(NS(=O)(=O)c1ccc(Cl)cc1)(C(F)(F)F)C(=O)N2 (centres undefined)	.	.	.	.	.	.	/	/
CCOC(=O)CNS(=O)(=O)c1c(C)noc1C	.	.	.	.	.	.	/	/
COc1cc(NC(=O)C/C(C)=N/NC(=O)Cc2ccccc2)c(OC)cc1Cl	147	.	.	.	.	.	.	16
Cc1cc(C)c2sc(NC(=O)C3CC3)nc2c1	106	.	.	.	.	.	117	59
Cc1[nH]c2ccccc2c1C(=O)/C=C/c1ccccc1	166	.	.	/	/	.	140	200
CCn1cc(C(=O)NN)c(=O)c2cc(F)c(N3CCN(C)CC3)cc21	.	.	.	.	.	.	/	/
CCN1CCc2nc3ccccc3c(C(=O)Nc3ccc(F)cc3)c2C1	94	.	.	/	/	.	63	26
C=C(C)CNC(=S)N/N=C\c1ccc2c(c1)OCO2	82	.	.	.	.	.	64	67
COc1ccc2nc(NC(=O)CSc3n[nH]c(N)n3)sc2c1	94	.	.	.	.	.	108	22
SMILES	AHR activator	ABCB6 inh MLPCN	HIF activator	SR-BI HDL uptake	SR-BI DiI-HDL act	GAA850 FXN act	AHR act confirm	PXR act counter
Nc1cc2c3c(cccc3c1)C(=O)N(CCN1CCCC1)C2=O	142	.	?	.	.	.	201	/
COc1ccccc1-c1noc(-c2cccs2)n1	86	.	.	.	.	.	144	17
CCN(CC)S(=O)(=O)c1ccc(OC)c(NC(=O)COc2ccccc2[N+](=O)[O-])c1	.	.	.	.	.	.	/	/
COc1ccc(C(=O)N/N=C/c2ccc3cccc(OCc4ccccc4)c3n2)cc1	81	.	.	.	.	.	81	22
Cc1[nH][nH]c(=O)c1N=Nc1ccc(Br)c(Cl)c1	85	.	.	.	.	.	128	11
Cc1ccc(NC(=O)c2[nH]cnc2C(=O)NN)cc1	79	.	.	.	.	.	82	16
Nc1nc2ccc(NC(=O)c3ccco3)cc2s1	82	.	.	.	.	.	52	15
Cc1nc(NC(=O)C2CC2)sc1C(=O)Nc1ccc(Br)cc1	103	.	.	.	.	.	104	33
COC(=O)NNC(=O)COc1cc(C)ccc1C	.	.	.	.	.	.	/	/
Brc1cccc(-c2nnc(SCc3nc4ccccc4[nH]3)o2)c1	92	.	.	.	.	.	.	29
Cc1ccc(C)c2sc(NC(=O)C3CC3)nc12	92	.	.	.	.	.	121	/
CC(=O)n1cc([C@H]2C=C(C(=O)N3CCN(Cc4ccccc4)CC3)O[C@@H](OCCCCO)C2)c2ccccc21	.	.	.	.	.	.	/	/
Cc1cc(C)c(C#N)c(SCCN2CCCCC2)n1	/	.	.	.	.	.	/	/
Cc1nc(N2CCN(c3ccccc3)CC2)nc2c1C(=O)CC(C)C2 (centres undefined)	92	.	.	.	.	.	62	13
CCOc1ccc(-c2nc(N)nc(C)c2-c2ccc(Cl)cc2)c(O)c1	90	.	.	.	.	.	79	39
CC(C)(C)OC(=O)NCC(=O)N1CCC(C(=O)O)CC1	.	.	.	.	.	.	/	/
CCCCCCNc1cc2n(c(=O)n1)CCc1cc(OC)c(OC)cc1-2	.	.	/	.	.	.	/	/
O=C(O)c1cc(NC(=O)c2ccc3c(c2)C(=O)N(Cc2cccnc2)C3=O)cc(C(=O)O)c1	.	.	.	.	.	.	/	/
N/C(=N\OC(=O)CCc1ccccc1)c1ccccc1Cl	.	.	.	.	.	.	/	/
Cc1cccc(NC(=S)NN(Cc2ccccc2)c2ccccc2)c1C	116	.	.	.	.	.	108	214
Cc1cc(N/N=C/c2ccccc2O)c2ccccc2n1	107	.	.	.	.	.	124	13
O=C(c1cccc([N+](=O)[O-])c1)N1CCCC(C(=O)N2CCc3ccccc3C2)C1 (centres undefined)	.	.	.	.	.	.	/	/

Screens from PubChem.
